One data set concerns the target Cholinesterase (Homo sapiens, UniProt P06276). As to the kind of experiment: Inhibition of human BChE after 30 mins by microplate reader method.
Data set [1] is described as follows: Cellular uptake in human OVCAR3 cell nucleus assessed as per 10^3 cells after 24 hrs by gamma counting. The conditions noted are these: ovcar-3, 24 h. It counts as ADME, cell-based. The essentials: (§1)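 OVCAR-3 cells incubated 1 h with 55.5 (0.04) kBq/mL 125I-labelled agent (diastereomer mixtures or resolved slow isomers); fractionated either immediately or after 24 h further growth in fresh nonradioactive medium; 125I in cytoplasm and nucleus counted as cpm/10^3 cells with std dev.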

A short description of data set [2]: Cellular uptake in human OVCAR3 cell cytoplasm assessed as per 10^3 cells after 24 hrs by gamma counting. It counts as ADME, cell-based. The conditions noted are these: ovcar-3, 24 h. In outline: as §1
Data set [3] in a line: Cellular uptake in human OVCAR3 cell cytoplasm assessed as per 10^3 cells after 1 hr by gamma counting. The class given is ADME, cell-based. The conditions noted are these: ovcar-3, 1 h. In outline: as §1
A short description of data set [4]: Cellular uptake in human OVCAR3 cytoplasm at 55.5 kBq/mL incubated for 1 hr followed by compound wash out measured after 24 hrs by gamma counting. The class given is ADME, cell-based. The conditions noted are these: ovcar-3, 1 h. The essentials:
as §1

Data set [5] in a line: Cellular uptake in human OVCAR3 cell nucleus assessed as per 10^3 cells after 1 hr by gamma counting. The class given is ADME, cell-based. The conditions noted are these: ovcar-3, 1 h. The essentials:
as §1

A short description of data set [6]: Half life of the compound in phosphate buffer at pH 7.3. It counts as physicochemical.
Data set [7] in a line: Chemical stability of the compound in phosphate buffer at pH 7.3. It counts as physicochemical.
For another data set, the system named is LS174T. Nature of the data set: Cytotoxicity against human LS 174T cells assessed as incorporation of radioisotope at 185 kBq/mL after 4 hrs by gamma counting. The class given is functional, cell-based. The conditions noted are these: tested as the 125I-labelled form. The essentials:
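LS 174T cells exposed 4 h to 185 kBq/mL 125I agent, harvested immediately and plated for clonogenic survival (relative to untreated controls); 125I retained in nuclear DNA measured as mBq/cell.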

A short description of data set [8]: Cytotoxicity against human LS 174T cells assessed as colony formation at 114.5 kBq/mL incubated for 4 hrs measured after 21 days by clonogenic assay. It counts as functional, LS174T. The essentials: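 LS 174T cells exposed 4 h to 114.5 kBq/mL 125I agent, cultured 24 h in nonradioactive medium, then harvested and plated; colonies counted after 21 days; surviving fraction = treated colonies / untreated control colonies.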

A further data set deals with U-87MG ATCC. Nature of the data set: Cytotoxicity against human U87MG cells assessed as cell death at 18.5 kBq/mL after 8 weeks by clonogenic assay. It counts as functional, cell-based. The conditions noted are these: tested as the 125I-labelled form. The essentials: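 U-87 MG cells treated 24 h with increasing 125I agent concentrations, then grown in fresh medium; colony formation followed up to eight weeks versus vehicle-treated controls.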

From ChEMBL document CHEMBL2146438, “Radiolabeled cyclosaligenyl monophosphates of 5-iodo-2'-deoxyuridine, 5-iodo-3'-fluoro-2',3'-dideoxyuridine, and 3'-fluorothymidine for molecular radiotherapy of cancer: synthesis and biological evaluation” (J Med Chem, 2012) come the findings set out here.

pIC50: −log10 of the molar value. Calls of active or inactive are those of the source. The rule behind the calls is not given here.

As a reminder, the pIC50 is the negative decadic logarithm of the IC50, by convention in mol/L.

Sequence of Cholinesterase (P06276 whole entry): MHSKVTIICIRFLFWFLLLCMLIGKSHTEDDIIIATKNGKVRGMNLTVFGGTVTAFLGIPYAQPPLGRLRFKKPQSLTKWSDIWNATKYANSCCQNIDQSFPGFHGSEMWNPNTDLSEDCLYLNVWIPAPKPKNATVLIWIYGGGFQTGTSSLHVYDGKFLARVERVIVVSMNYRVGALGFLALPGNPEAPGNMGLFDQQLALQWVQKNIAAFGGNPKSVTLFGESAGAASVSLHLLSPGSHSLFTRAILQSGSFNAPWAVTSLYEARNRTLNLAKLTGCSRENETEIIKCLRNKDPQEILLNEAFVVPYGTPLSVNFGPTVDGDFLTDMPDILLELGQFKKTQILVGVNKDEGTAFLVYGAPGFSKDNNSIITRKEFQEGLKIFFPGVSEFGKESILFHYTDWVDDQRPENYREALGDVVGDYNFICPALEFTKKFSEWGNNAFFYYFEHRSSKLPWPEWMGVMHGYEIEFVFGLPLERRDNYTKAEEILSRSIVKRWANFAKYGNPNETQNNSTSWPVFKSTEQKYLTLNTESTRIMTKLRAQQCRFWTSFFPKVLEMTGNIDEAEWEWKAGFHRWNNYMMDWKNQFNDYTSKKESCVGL

For `Cc1cccc2c1OP(=O)(OC[C@H]1O[C@@H](n3cc(I)c(=O)[nH]c3=O)C[C@@H]1O)OC2` (stereo in doubt; form 2), the negative-log IC50 (pIC50) on Cholinesterase was 7.21.
As to `Cc1cccc2c1OP(=O)(OC[C@H]1O[C@@H](n3cc([125I])c(=O)[nH]c3=O)C[C@@H]1O)OC2` (stereo in doubt; 7b), the Drug uptake in data set [1] (24 h) is recorded as 25.9 cpm; in data set [2] (24 h), 1.6 cpm; in data set [3] (1 h) it was 11.7 cpm; in data set [4], “Active”; in data set [5] (1 h), 4.5 cpm.
In turn, `CC(C)(C)c1cc(C(C)(C)C)c2c(c1F)COP(=O)(OC[C@H]1O[C@@H](n3cc(I)c(=O)[nH]c3=O)C[C@@H]1O)O2` (stereo in doubt; form 1) registered a t1/2 in [6] of 47.9 h. In data set [7], this compound had a K of 2.41 ×10⁻⁴ /min.
With `CC(C)(C)c1cc(C(C)(C)C)c2c(c1F)COP(=O)(OC[C@H]1O[C@@H](n3cc([125I])c(=O)[nH]c3=O)C[C@@H]1O)O2` (stereo in doubt; 8b), the Drug uptake in data set [1] (24 h) is on record as 92.2 cpm; in [2] (24 h), 3.2 cpm; in [3] (1 h), 88.3 cpm; in data set [4] it was above 230%; in data set [5] (1 h), 7.9 cpm.
`Cc1cn([C@H]2C[C@H](F)[C@@H](COP3(=O)OCc4c(F)c(C(C)(C)C)cc(C(C)(C)C)c4O3)O2)c(=O)[nH]c1=O` (stereo in doubt; form 2) gave a pIC50 on Cholinesterase of 7.37.
Take `O=c1[nH]c(=O)n([C@H]2C[C@H](O)[C@@H](COP3(=O)OCc4ccccc4O3)O2)cc1[125I]` (stereo in doubt; 6b): the Drug uptake in data set [1] (24 h) is recorded as 39.4 cpm; in data set [2] (24 h), 7.3 cpm; in [3] (1 h) it was 20.2 cpm; in data set [4], “Active”; in data set [5] (1 h) it was 5.7 cpm.
Take `O=c1[nH]c(=O)n([C@H]2C[C@H](OP3(=O)OCc4ccccc4O3)[C@@H](COP3(=O)OCc4ccccc4O3)O2)cc1[125I]` (some centres not stated): the Drug uptake is listed as 18.1 cpm in data set [1], 37.3 cpm in data set [2], 97.6 cpm in [3] and 6.4 cpm in data set [5].
Take `Cc1cccc2c1OP(=O)(OC[C@H]1O[C@@H](n3cc(I)c(=O)[nH]c3=O)C[C@@H]1O)OC2` (stereo in doubt; form 1): on Cholinesterase, the pIC50 is below 2.15.
On the same count and under the same terms, next, `Cc1cn([C@H]2C[C@H](O)[C@@H](COP3(=O)OCc4c(F)c(C(C)(C)C)cc(C(C)(C)C)c4O3)O2)c(=O)[nH]c1=O` (stereo in doubt; form 1): 4.63.
On to `O=c1[nH]c(=O)n([C@H]2C[C@H](OP3(=O)OCc4ccccc4O3)[C@@H](CO)O2)cc1[125I]` (some centres not stated), for which the Drug uptake in [1] is on record as 30.2 cpm; in [2], 2.7 cpm; in data set [3], 7.2 cpm; in data set [5], 2.1 cpm.
For the compound `CC(C)(C)c1cc(C(C)(C)C)c2c(c1F)COP(=O)(OC[C@H]1O[C@@H](n3cc(I)c(=O)[nH]c3=O)C[C@@H]1F)O2` (stereo in doubt; form 1), the t1/2 in [6] is 39.6 h. Besides, the K in data set [7] was determined as 2.92 ×10⁻⁴ /min. This compound gave a pIC50 on Cholinesterase of 6.26.
Consider `CC(C)(C)c1cc(C(C)(C)C)c2c(c1F)COP(=O)(O[C@H]1C[C@H](n3cc([125I])c(=O)[nH]c3=O)O[C@@H]1CO)O2` (some centres not stated), for which the Drug uptake in [1] is reported as 66.7 cpm; in data set [2], 2.7 cpm; in [3], 62.5 cpm; in data set [5], 4.3 cpm.
For `Cc1cccc2c1OP(=O)(OC[C@H]1O[C@@H](n3cc([125I])c(=O)[nH]c3=O)C[C@@H]1O)OC2` (stereo in doubt; form 2), the Drug uptake is listed as 29.3 cpm in [1] (24 h), 1.8 cpm in data set [2] (24 h), 13 cpm in data set [3] (1 h) and 5.4 cpm in [5] (1 h). Moreover, the t1/2 in data set [6] was found to be 25 h. The K in [7] is 4.63 ×10⁻⁴ /min.
Regarding `O=c1[nH]c(=O)n([C@H]2C[C@H](OP3(=O)OCc4ccccc4O3)[C@@H](CO)O2)cc1I` (stereo in doubt; form 1), the t1/2 in [6] was found to be 5.3 h. Further, in [7], the K is recorded as 2.05 ×10⁻³ /min.
The matching figures for `Cc1cccc2c1OP(=O)(O[C@H]1C[C@H](n3cc(I)c(=O)[nH]c3=O)O[C@@H]1CO)OC2` (stereo in doubt; form 1): 12.2 h and 9.46 ×10⁻⁴ /min.
The matching figures for `Cc1cccc2c1OP(=O)(O[C@H]1C[C@H](n3cc(I)c(=O)[nH]c3=O)O[C@@H]1CO)OC2` (stereo in doubt; form 2): 14.2 h and 8.13 ×10⁻⁴ /min.
In the case of `Cc1cccc2c1OP(=O)(O[C@H]1C[C@H](n3cc([125I])c(=O)[nH]c3=O)O[C@@H]1CO)OC2` (some centres not stated), the Drug uptake worked out at 15.7 cpm in data set [1], 1.4 cpm in data set [2], 6.2 cpm in data set [3] and 2 cpm in [5].
`O=c1[nH]c(=O)n([C@H]2C[C@H](O)[C@@H](COP3(=O)OCc4ccccc4O3)O2)cc1I` (stereo in doubt; form 2) had a pIC50 against Cholinesterase of 8.04.
On the same count and under the same terms, next, `Cc1cn([C@H]2C[C@H](F)[C@@H](COP3(=O)OCc4c(F)c(C(C)(C)C)cc(C(C)(C)C)c4O3)O2)c(=O)[nH]c1=O` (stereo in doubt; form 1): 6.69.
`CC(C)(C)c1cc(C(C)(C)C)c2c(c1F)COP(=O)(OC[C@H]1O[C@@H](n3cc(I)c(=O)[nH]c3=O)C[C@@H]1F)O2` (stereo in doubt; form 2) had a t1/2 in data set [6] of 52 h. Besides, the K in data set [7] was 2.22 ×10⁻⁴ /min. This compound also showed a negative logarithm of the IC50 (pIC50) at Cholinesterase of 7.70.
With `Cc1cccc2c1OP(=O)(OC[C@H]1O[C@@H](n3cc(I)c(=O)[nH]c3=O)C[C@@H]1O)OC2` (stereo in doubt; form 3), the outcome with LS174T was Active.
In data set [6], `CC(C)(C)c1cc(C(C)(C)C)c2c(c1F)COP(=O)(OC[C@H]1O[C@@H](n3cc([125I])c(=O)[nH]c3=O)C[C@@H]1F)O2` (stereo in doubt; form 2) yielded a t1/2 of 51.5 h. Besides, the K in [7] turned out to be 2.24 ×10⁻⁴ /min.
With `O=c1[nH]c(=O)n([C@H]2C[C@H](O)[C@@H](COP3(=O)OCc4ccccc4O3)O2)cc1[125I]` (stereo in doubt; form 2), the Drug uptake came out at 31.3 cpm in [1] (24 h), 6 cpm in [2] (24 h), 14.8 cpm in data set [3] (1 h) and 4.9 cpm in data set [5] (1 h). Moreover, in data set [6], the t1/2 worked out at 7.6 h. For the same compound, the Activity in data set [8] is recorded as 38%. The compound also showed a K in [7] of 1.52 ×10⁻³ /min.
`CC(C)(C)c1cc(C(C)(C)C)c2c(c1F)COP(=O)(OC[C@H]1O[C@@H](n3cc(I)c(=O)[nH]c3=O)C[C@@H]1O)O2` (stereo in doubt; form 3): on Cholinesterase, the pIC50 was 5.95.
On the same count and under the same terms, next, `Cc1cn([C@H]2C[C@H](O)[C@@H](COP3(=O)OCc4c(F)c(C(C)(C)C)cc(C(C)(C)C)c4O3)O2)c(=O)[nH]c1=O` (stereo in doubt; form 2): 6.42.
Consider `O=c1[nH]c(=O)n([C@H]2C[C@H](OP3(=O)OCc4ccccc4O3)[C@@H](CO)O2)cc1I` (stereo in doubt; form 2), for which, in [6], the t1/2 stood at 7.1 h. For the same compound, in data set [7], the K is recorded as 1.64 ×10⁻³ /min.
On to `O=c1[nH]c(=O)n([C@H]2C[C@H](O)[C@@H](COP3(=O)OCc4ccccc4O3)O2)cc1I` (stereo in doubt; form 1), for which the negative logarithm of the IC50 (pIC50) against Cholinesterase is 5.89.
For `CC(C)(C)c1cc(C(C)(C)C)c2c(c1F)COP(=O)(O[C@H]1C[C@H](n3cc(I)c(=O)[nH]c3=O)O[C@@H]1CO)O2` (stereo in doubt; form 1), the t1/2 in [6] is 15.1 h. Besides, in [7], the K stood at 7.66 ×10⁻⁴ /min.
With `O=c1[nH]c(=O)n([C@H]2C[C@H](O)[C@@H](COP3(=O)OCc4ccccc4O3)O2)cc1I` (stereo in doubt; form 3), in the data set with U-87MG ATCC, the result was Active.
In the case of `Cc1cccc2c1OP(=O)(OC[C@H]1O[C@@H](n3cc([125I])c(=O)[nH]c3=O)C[C@@H]1OP1(=O)OCc3cccc(C)c3O1)OC2` (some centres not stated), the Drug uptake in data set [1] was found to be 24.5 cpm; in data set [2], 13.4 cpm; in data set [3], 97.1 cpm; in data set [5] it was 6 cpm.
`CC(C)(C)c1cc(C(C)(C)C)c2c(c1F)COP(=O)(OC[C@H]1O[C@@H](n3cc(I)c(=O)[nH]c3=O)C[C@@H]1O)O2` (stereo in doubt; form 2) displayed a t1/2 in [6] of 61.5 h. Besides, the K in data set [7] was found to be 1.88 ×10⁻⁴ /min. Also, the pIC50 against Cholinesterase was 7.30.
